Where “and” joins values, the source holds several entries; their conditions need not be identical. Identical values can stand only once. Counter-ions that a name gives are not always drawn. Like-named read-outs stand apart in the source and are kept apart here.
Columns and labels:
mutants of P450BM-3 = conditions: cited from earlier work
P450BM-3 [1] = target: T1, P450BM-3 (Priestia megaterium, UniProt P14779); assay: biochemical; format: binding
T1 sequence (P14779 1-1049): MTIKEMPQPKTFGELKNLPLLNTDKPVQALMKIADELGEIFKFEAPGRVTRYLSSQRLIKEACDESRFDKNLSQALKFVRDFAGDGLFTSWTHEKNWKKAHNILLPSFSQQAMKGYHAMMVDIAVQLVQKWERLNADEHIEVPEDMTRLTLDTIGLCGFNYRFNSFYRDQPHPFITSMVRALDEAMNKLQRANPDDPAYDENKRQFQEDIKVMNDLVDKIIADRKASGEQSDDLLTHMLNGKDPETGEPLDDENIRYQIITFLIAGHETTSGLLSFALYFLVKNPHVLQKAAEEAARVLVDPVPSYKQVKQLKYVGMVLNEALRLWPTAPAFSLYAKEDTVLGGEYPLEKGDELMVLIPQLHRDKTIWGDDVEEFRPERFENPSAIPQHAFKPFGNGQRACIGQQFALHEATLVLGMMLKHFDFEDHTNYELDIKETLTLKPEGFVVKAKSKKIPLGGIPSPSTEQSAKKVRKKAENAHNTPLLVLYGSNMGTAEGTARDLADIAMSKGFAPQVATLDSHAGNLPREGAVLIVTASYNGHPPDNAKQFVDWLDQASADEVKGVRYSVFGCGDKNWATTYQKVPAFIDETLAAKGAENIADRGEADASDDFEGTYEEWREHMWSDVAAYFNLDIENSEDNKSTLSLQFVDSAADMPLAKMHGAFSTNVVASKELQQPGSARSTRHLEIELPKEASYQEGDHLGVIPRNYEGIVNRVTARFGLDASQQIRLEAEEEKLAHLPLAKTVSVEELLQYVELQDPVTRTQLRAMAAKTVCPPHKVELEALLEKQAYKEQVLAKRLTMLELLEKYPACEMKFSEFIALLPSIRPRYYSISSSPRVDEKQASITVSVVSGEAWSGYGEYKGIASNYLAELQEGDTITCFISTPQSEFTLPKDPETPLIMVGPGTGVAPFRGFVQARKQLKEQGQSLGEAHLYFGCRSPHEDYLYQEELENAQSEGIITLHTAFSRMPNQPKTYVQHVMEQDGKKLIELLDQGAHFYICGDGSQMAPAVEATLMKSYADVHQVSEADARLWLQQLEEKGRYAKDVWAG

P450BM-3 [2] = target: T1, P450BM-3; format: binding, Bacillus megaterium; conditions: read-out: Kd estimate (Kd = koff/kon); from fitted on- and off-rate constants
ferrous P450BM-3 = conditions: surrogate for O2; cited from earlier work
P450BM-3 [3] = target: T1, P450BM-3; assay: Steady-state NADPH oxidation; format: biochemical, Bacillus megaterium; conditions: for Km / kcat: rates of NADPH oxidation, hyperbolic fit, 23 °C
P450BM-3 [4] = target: T1, P450BM-3; conditions: substrate-bound P450BM-3; cited from earlier work
P450BM-3 [5] = target: T1, P450BM-3; assay: Pre-steady-state stopped-flow kinetics of substrate binding; set-up: species or system Bacillus megaterium; conditions: for eigenvalue (λ) of spectral change, single exponential fit: ΔA390
P450BM-3 [6] = target: T1, P450BM-3; format: biochemical, Bacillus megaterium; conditions: for site of hydroxylation: Jones oxidation, Baeyer-Villiger, LC-MS/MS
P450 102A2 (CYP102A2) [7] = assay: Literature: NADPH oxidation and binding with dodecyl sulfate by P450 102A2; format: biochemical, B. subtilis; conditions: P450 102A2 at 37 °C vs P450BM-3 at 23 °C
P450 102A2 (CYP102A2) [8] = conditions: cited from earlier work
P450BM-3 [9] = target: T1, P450BM-3; assay: Burst experiment: stopped-flow NADPH oxidation with lauric acid; format: biochemical, Bacillus megaterium; conditions: 2 μM P450BM-3, 500 μM lauric acid, 50 μM NADPH
Procedure, shortened: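 In the stopped-flow instrument, enzyme (4 μM) premixed with 1 mM lauric acid was mixed with 100 μM NADPH, both in 50 mM potassium MOPS pH 7.5. Runs were at 23 °C in rapid-scanning mode, recording spectra from 332–565 nm with kinetic traces taken at individual wavelengths.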

P450BM-3 [10] = target: T1, P450BM-3; conditions: read-out: Kd values in the previous literature; buffer conditions appear to affect these; cited from earlier work
P450BM-3 [11] = target: T1, P450BM-3; conditions: cited from earlier work
[12] = read-out: Kd (spectral titration), 50 mM potassium MOPS pH 7.4, 23 °C
[13] = d0 vs d23 lauric acid, non-competitive, NADPH oxidation

CCOc1ccc2ccc(=O)oc2c1 [7-ethoxycoumarin]
KIEs for O-deethylation (mutants of P450BM-3): 6–17

CC(O)CCCCCCCCCC(=O)O (centres unmarked) [11-OH lauric acid]
type of difference spectrum (P450BM-3 [1]): Type I | Kd (P450BM-3 [1]; [12]): 8 ± 2 µM | Kd (P450BM-3 [2]): 11 µM

[C-]#[O+] [CO]
rate constant for CO binding (ferrous P450BM-3): 1.6e+06 M⁻¹ s⁻¹

CCCCCCCCCCCCCCCC(=O)NCC(=O)O [N-palmitoylglycine]
Km (P450BM-3 [3]): 9 ± 2 µM | kcat (P450BM-3 [3]): 9.92 ± 0.667 s⁻¹ | rate of change of temperature-dependent spin equilibria (P450BM-3 [4]): ~ 800 s^−1

CCCCCCCCCCCCOS(=O)(=O)O [dodecyl sulfate]
Kd (P450BM-3 [1]; [12]): 14 ± 2 µM | Km (P450BM-3 [3]): 28 ± 1 µM | kcat (P450BM-3 [3]): 16.3 ± 0.333 s⁻¹ | eigenvalue (λ) of spectral change, single exponential fit (P450BM-3 [5]; 2 μM dodecyl sulfate (final)): 127 s⁻¹ and 127 ± 4 s⁻¹ | eigenvalue (λ) of spectral change, single exponential fit (P450BM-3 [5]; 200 μM dodecyl sulfate (final)): 51 ± 4 s⁻¹ | rate constant for substrate binding (kon), rough value (P450BM-3 [5]; from binding rate and substrate concentration): 6e+07 M⁻¹ s⁻¹ | t1/2 of binding spectral changes (P450BM-3 [5]; stopped-flow): 0.006 to 0.025 s | site of hydroxylation (P450BM-3 [6]): primarily ω−1 hydroxylation | fold lower specificity constant of P450 102A2 than P450BM-3 (P450 102A2 (CYP102A2) [7]): ~ 500 fold | apparent specificity constant kcat/S0.5 (P450 102A2 (CYP102A2) [8]; 37 °C): 1600 M⁻¹ s⁻¹ | Hill n value (P450 102A2 (CYP102A2) [8]; spectral binding and NADPH oxidation): 5.7

CCCCCCCCCCCC(=O)O [lauric acid]
Kd (P450BM-3 [1]; [12]): 29 µM | KIE, ^D(V/K) (P450BM-3 [3]; [13]): 0.79 ± 0.07 | KIE, ^DV (P450BM-3 [3]; [13]): 1.19 ± 0.16 | KIEs, measured with multiple concentrations of d0/d23 laurate (P450BM-3 [3]; depending on the assay method): ≤ 1.2 | kcat (P450BM-3 [3]): 19.33 ± 2.5 s⁻¹ | KIE from rates of formation of hydroxylated laurate products (P450BM-3 [6]; LC-MS, 100 μM laurate, 180 second time point): 1.03 | kinetic burst (P450BM-3 [9]): No burst was observed | rate of NADPH oxidation, steady-state portion (P450BM-3 [9]; pH 7.5): 608 ± 4 min⁻¹ | Kd (P450BM-3 [10]): 27 to 390 µM | rate of reduction of iron from the ferric to the ferrous state (P450BM-3 [11]): 53 to 306 s⁻¹

CCCCCCCCCCCCCC(=O)O [myristate]
Kd (P450BM-3 [1]): 12 µM | Kd (P450BM-3 [10]): 0.5 to 78 µM | rate of reduction of iron from the ferric to the ferrous state (P450BM-3 [11]): 53 to 306 s⁻¹

CCCCCCCCCCCCCCCC(=O)O [palmitic acid, Palmitic acid]
rate of reduction of iron from the ferric to the ferrous state (P450BM-3 [11]): 53 to 306 s⁻¹

CCCCCCCCCCCCCCOS(=O)(=O)O [tetradecyl sulfate]
Kd (P450BM-3 [1]): 1.4 ± 0.1 µM | initial rate of disappearance of NADPH (A340) (P450BM-3 [3]; with tetradecyl sulfate as substrate): 1.75 pmol/s | site of hydroxylation (P450BM-3 [6]): primarily ω−1 hydroxylation | NADPH oxidation accounted for as disappearance of the substrate (P450BM-3 [6]; over the first 100 seconds): 97%

d23-Lauric acid [d23 lauric acid]
kcat (P450BM-3 [3]): 16.2 ± 0.5 s⁻¹
